Measured values reported in the EternaBench riboswitch data.

System: MS2 coat protein
Experiment: apparent Kd, MS2 coat protein; higher = weaker binding; RNA-MaP array; FMN 200 µM where present
In short: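 Designs on Illumina sequencing-chip clusters, transcribed by stalled E. coli RNA polymerase, were exposed to SNAP-549-labelled MS2 coat protein in doubling steps from 0.7 or 1.5 nM up to 3 µM, without and then with constant ligand. The buffer held 100 mM Tris-HCl pH 7.5, 80 mM KCl, 4 mM MgCl2, BSA, DTT, yeast tRNA and Tween-20. Apparent Kd values are medians of filtered per-cluster binding-curve fits to green signal normalised to red-channel RNA signal and control-cluster median Fmax.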

[1] = designed as: OFF switch for flavin mononucleotide, no ligand
[2] = ligand present: flavin mononucleotide, designed as: OFF switch for flavin mononucleotide
[3] = designed as: ON switch for flavin mononucleotide, no ligand
[4] = ligand present: flavin mononucleotide, designed as: ON switch for flavin mononucleotide

| Sequence | apparent Kd [1] [nM] | apparent Kd [2] [nM] | apparent Kd [3] [nM] | apparent Kd [4] [nM] |
| --- | --- | --- | --- | --- |
| UGCGGUAGAGGAUAUACGUAGAACUAGGUUCAUGUAAAACUACAUGAGGAUCACCCAUGUAGAAGGCUAUCGCU | 17 | 22.4 | – | – |
| GUACGCUCAGGAUAUCAAGGGCUGUACAUGAGGAUCACCCAUGUUAUCUUGGUGUCAGCGUGAGAAGGGAGGGAAA | 26 | 32.7 | – | – |
| CAUGUCCUCACAGGAUAUGCACCACUUUGUGGUGCAGAAGGGUGGAUACAUGAGGAUCACCCAUGUGGACAUGAUAUAUUUAAG | – | – | 708 | 58.4 |
| AUCCGACAUGAGGAUCACCCAUGUCAGGAUAUGGACUGACAUCGAAAGGAUGGAAGAACCAGAAGGGACUGGGC | 28.2 | 48.5 | – | – |
| UGGUACUAGGGAGGAUAUGGGAAGAUACAUGAGGAUCACCCAUGUUUAAGAAUGCCGAGAGGCAACUAGAAGGCCCUAGUACCC | – | – | 430 | 19.1 |
| GCAUAGGACAGAGGAUAUACGUGCUAGAGAUACUAGCAAAAUUUCCUCACAUGAGGAUCACCCAUGUAGAAGGCUGUCCUAUCG | 17.6 | 422 | – | – |
| UGUUGUAUUACAGGAUAUCUAUUAUUUUUAUGUAGAGAAGGGUAUUCACAUGAGGAUCACCCAUGUAUAUACGAGGAAGUUGUG | – | – | 44.1 | 45.5 |
| ACCGUCCUCGUCAGGAUAUGUAUUGACUCUCCGAUACAGAAGGGACAUGAGGAUCACCCAUGUCCGGGACCUUA | 18.2 | 21.7 | – | – |
| UAUAUAUAGUAAGGAUAUGUAUUUCUUUUAUAAACAGAAGGUACUGACAUGAGGAUCACCCAUGUUUUAGUGUGGGCAUGUAGA | 81.2 | 116 | – | – |
| CCGUGGCAAGGAUAUACGUAGGAGAGGAAGGCAAGAGAAGGACAUGAGGAUCACCCAUGUAGAAGGUGCAGAUC | 56.5 | 56.5 | – | – |
| AAAAUGUGAGGAUAUCAGGUGUGCUAGCGAACUGGUACAUCUGAGAAGGCACAUGAGGAUCACCCAUGUUCCUU | 15.8 | 57 | – | – |
| AAGACGUAAGGAUAUAUUAUGGGACAAUGAAGGAAGAUAAAACAUGAGGAUCACCCAUGUAGAAGGUGCAAAGA | 45.9 | 41.5 | – | – |
| AUAAUAGAGUCAGGAUAUGGACAUGAGGAUCACCCAUGUGCAGGGAUCCUCCCAGAAGGGACAUCUAAACAAAAGGCGCUAUCC | 307 | 147 | – | – |
| UGAGCAUCAGGAUAUAUAUGGCGACCGUGAGGUCGAAGGUUACAUGAGGAUCACCCAUGUAGAAGGGAUGUUCU | 36.6 | 147 | – | – |
| CGCUACGUUUCGUAGCAGCUAGGUGAGGAUAUUCAAUUUUUCACAUGAGGAUCACCCAUGUAUGUGAAGAAGGCGCCUAGAAAC | – | – | 10.8 | 4.81 |
| AAUUGACACGUAGGAUAUCGAACUAUUUUAACACGAGAAGGACGUACAUGAGGAUCACCCAUGUUUAAUGGAGUAGAUAAGUUG | 154 | 290 | – | – |
| UUUUAACAUGAGGAUCACCCAUGUGAGGAUAUCGAAAUUUAUAUUAAUAUUAUUAUUUCGAGAAGGCACAUUUU | 136 | 137 | – | – |
| UUUGUUUUGCAAGGAUAUGUUUAAUUUUAGUUUCCUUACACAUGAGGAUCACCCAUGUUAUACUUACAGAAGGUGCGUAAUUUG | 149 | 136 | – | – |
| AACACAACAUGAAACAUGAGGAUCACCCAUGUUGUUUGUAAUCAGGAUAUGAUCUCAAGAAUGAAUUAGAAGGGAUAGGGAGGG | – | – | 35.8 | 47.1 |
| GAUUUCGCAUGAGGAUAUGCUCGCAUUUCAAGAGCAGAAGGUAUGUCUUUAGACAUGAGGAUCACCCAUGUAGUUAAGAUUGAA | – | – | 24.3 | 14.7 |
| CGCAUGCGUAGUAUUAGUUGCUGACAGGAUAUGACAUGAGGAUCACCCAUGUGAAUUAAGAAGAGUCAGAAGGGUCACGUUGCG | 11.6 | 10.6 | – | – |
| CGAUGACAAAGUCAUCGAUAACGAACAUGAGGAUCACCCAUGUAGGAUAUGCUACUCAAAGAGUAGCAGAAGGACAUGUGUCUU | 31.7 | 154 | – | – |
| UGUUGUAUUACAGGAUAUCUAGUAUUUUUACUUAGAGAAGGGUAUUCACAUGAGGAUCACCCAUGUAUAUACGAGGAAGUUGUG | – | – | 28.8 | 29.8 |
| UGCUACGUUUCGUAGCAGUGUCAUCGAGAAGGCCCUGACAUGAGGAUCACCCAUGUUGUUACAUGGGAGGAUAUCGAUGAUACU | – | – | 12.4 | 5.09 |
| CCUUAAAAGAUCCAAAAUUACAACAUGAGGAUCACCCAUGUGCAGGAUAUCGUGCCAGUGAUGUACGAGAAGGGCAGACUCUGC | 147 | 170 | – | – |
| CCAUCUUGUCGAGGAUAUAUUAACAUGACAUGAGACACAUGAGGAUCACCCAUGUAUGUUGUUGUAUAGAAGGCGACUACAUGA | – | – | 50.4 | 51.2 |
| UUUUAACAUGAGGAUCACCCAUGUGAGGAUAUCGAAAUUUAUAUUUAUAUUUAUAAAUCGAGAAGGCACAUUUU | 110 | 99.1 | – | – |
